Measurements as given in ChEMBL document CHEMBL4706681, “New 2-Pyrazoline and Hydrazone Derivatives as Potent and Selective Monoamine Oxidase A Inhibitors” (J Med Chem, 2021).
Values belong to the compound of their own block, whether it stands above or below them. Calls of active or inactive are those of the source. The rule behind the calls is not given here.

Tests used:
[1] = target: T1, Amine oxidase [flavin-containing] B (Homo sapiens, UniProt P27338); test: Inhibition of recombinant human MAO-B expressed in baculovirus infected BTI insect cells using p-tyramine as substrate incubated for 30 mins by Amplex red reagent based fluorescence analysis; format: cell-based
T1 sequence (P27338 whole entry): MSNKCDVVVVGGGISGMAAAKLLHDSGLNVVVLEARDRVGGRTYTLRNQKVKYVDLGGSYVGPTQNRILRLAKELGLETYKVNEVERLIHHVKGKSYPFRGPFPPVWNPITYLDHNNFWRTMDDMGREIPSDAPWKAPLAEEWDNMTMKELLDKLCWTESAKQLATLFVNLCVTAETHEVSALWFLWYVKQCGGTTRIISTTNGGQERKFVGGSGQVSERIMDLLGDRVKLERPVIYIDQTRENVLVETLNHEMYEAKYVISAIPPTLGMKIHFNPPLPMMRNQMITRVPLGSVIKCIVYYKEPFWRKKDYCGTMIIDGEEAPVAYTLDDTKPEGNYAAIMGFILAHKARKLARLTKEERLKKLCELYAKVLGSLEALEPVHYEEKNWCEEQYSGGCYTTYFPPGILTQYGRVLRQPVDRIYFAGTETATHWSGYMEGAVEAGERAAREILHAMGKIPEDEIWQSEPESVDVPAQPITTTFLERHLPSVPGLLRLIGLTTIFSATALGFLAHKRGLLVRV

[2] = Selectivity index, ratio of Ki for inhibition of recombinant human MAO-A to Ki for inhibition of recombinant human MAO-B using p-tyramine as substrate
[3] = Permeability of compound in PBS/EtOH buffer (70:30) at 25 ug/ml incubated for 16 hrs by UV plate reader based PAMPA-BBB
Mus musculus [4] = test: Antidepressant-like activity in CD1 mouse assessed as reduction in immobility time at 30 mg/kg, po administered via gavage as single dose measured after 1 hr by Porsolt-forced swim test; format: functional, organism-based
Mus musculus [5] = test: Antidepressant-like activity in CD1 mouse assessed as reduction in immobility time at 30 mg/kg, po administered via gavage for 7 days and measured 1 h post last dose by Porsolt-forced swim test; format: functional, organism-based; settings: time 7.0 day
In short: (§1)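 Male albino CD-1 mice (20–25 g), 12 h light/dark, food and water ad libitum. Dosed by oral gavage once daily for 7 days in 200 μL 0.5% CMC; vehicle-only controls. […] Forced swim test run 1 h after the last dose. Immobility scored every 60 s over 6 min; n = 8–12.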

[6] = Ex vivo inhibition of MAOA in CD1 mouse brain homogenates assessed as MAOA level at 30 mg/kg, po administered as single acute dose via gavage and measured after 1 hr by monoamine oxidase assay (reference value: 0.40 +/- 0.012 nmol/min/mg); format: functional
[7] = Ex vivo inhibition of MAOA in CD1 mouse brain homogenates assessed as assessed as inhibition of 5-HT deamination by measuring 5-HIAA metabolite levels at 30 mg/kg, po administered as single acute dose via gavage and measured after 1 hr by HPLC analysis (reference value: 0.28 +/- 0.011 ug/g); format: functional
[8] = Ex vivo inhibition of MAOA in CD1 mouse brain homogenates assessed as assessed as inhibition of dopamine deamination by measuring DOPAC metabolite levels at 30 mg/kg, po administered as single acute dose via gavage and measured after 1 hr by HPLC analysis (reference value: 1.22 +/- 0.2 ug/g); format: functional
[9] = Ex vivo inhibition of MAOA in CD1 mouse brain homogenates assessed as MAOA level at 30 mg/kg, po administered as subchronic dose via gavage for 7 days and measured 1 hr post last dose by monoamine oxidase assay (reference value: 0.40 +/- 0.005 nmol/min/mg); format: functional; settings: time 7 day
[10] = Ex vivo inhibition of MAOA in CD1 mouse brain homogenates assessed as 5-HT levels at 30 mg/kg, po administered as subchronic dose via gavage for 7 days and measured 1 hr post last dose by ELISA kit method (reference value: 0.78 +/- 0.01 ug/g); format: functional; settings: time 7 day
[11] = Ex vivo inhibition of MAOA in CD1 mouse brain homogenates assessed as inhibition of 5-HT deamination by measuring 5-HIAA metabolite levels by using at 30 mg/kg, po administered as subchronic dose via gavage for 7 days and measured 1 hr post last dose by HPLC analysis (reference value: 0.18 +/- 0.01 ug/g); format: functional; settings: time 7 day
[12] = Effect on locomotor activity in CD1 mouse assessed as total distance traveled at 30 mg/kg, po administered via gavage for 7 days by open field test; format: ADME, organism-based; settings: in vivo, 168 h, time 7 day
In short: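 Each mouse placed in the centre of a 50 × 50 × 30 cm black box and video-tracked; total distance travelled over 5 min; n = 8–10.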

Mus musculus [13] = test: Antidepressant-like activity in CD1 mouse assessed as reduction in immobility time at 20 mg/kg, po administered via gavage as single dose measured after 1 hr by Porsolt-forced swim test; format: functional, organism-based
Mus musculus [14] = test: Antidepressant-like activity in CD1 mouse assessed as reduction in immobility time at 20 mg/kg, po via gavage administered as […] dose for 7 days and measured 1 h post last dose by Porsolt-forced swim test; format: functional, organism-based; settings: time 7.0 day
[15] = Ex vivo inhibition of MAOA in CD1 mouse brain homogenates assessed as MAOA level at 20 mg/kg, po administered administered as single acute dose via gavage and measured after 1 hr by monoamine oxidase assay (reference value: 0.40 +/- 0.012 nmol/min/mg); format: functional
[16] = Ex vivo inhibition of MAOA in CD1 mouse brain homogenates assessed as 5-HT levels at 20 mg/kg, po administered as single acute dose via gavage and measured after 1 hr by ELISA kit method (reference value: 0.80 +/- 0.006 ug/g); format: functional
[17] = Ex vivo inhibition of MAOA in CD1 mouse brain homogenates assessed as dopamine levels at 20 mg/kg, po administered as single acute dose via gavage and measured after 1 hr by ELISA kit method (reference value: 7.08 +/- 0.58 ug/g); format: functional
[18] = Ex vivo inhibition of MAOA in CD1 mouse brain homogenates assessed as inhibition of 5-HT deamination by measuring 5-HIAA metabolite levels at 20 mg/kg, po administered as single acute dose via gavage and measured after 1 hr by HPLC analysis (reference value: 0.28 +/- 0.011 ug/g); format: functional
[19] = Ex vivo inhibition of MAOA in CD1 mouse brain homogenates assessed as 5-HT levels at 20 mg/kg, po administered as subchronic dose via gavage for 7 days and measured 1 hr post last dose by ELISA kit method (reference value: 0.78 +/- 0.01 ug/g); format: functional; settings: time 7 day
[20] = Ex vivo inhibition of MAOA in CD1 mouse brain homogenates assessed as inhibition of 5-HT deamination by measuring 5-HIAA metabolite levels at 20 mg/kg, po administered as subchronic dose via gavage for 7 days and measured 1 hr post last dose by HPLC analysis (reference value: 0.18 +/- 0.01 ug/g); format: functional; settings: time 7 day
Mus musculus [21] = test: Antidepressant-like activity in CD1 mouse assessed as reduction in immobility time at 10 mg/kg, po administered as subchronic dose via gavage for 7 days and measured 1 h post last dose by Porsolt-forced swim test; format: functional, organism-based; settings: time 7.0 day; in short: as §1
Mus musculus [22] = test: Antidepressant-like activity in po dosed CD1 mouse assessed as maximum efficacy administered as subchronic dose gavage for 7 days and measured 1 h post last dose by Porsolt-forced swim test; format: functional; settings: time 7 day; in short: as §1

Ki [1]: 655 µM | Ratio Ki [2]: 1.37 10^-5No_unit | Papp at 16 h, 25 ug/ml [3]: 8.05 ×10⁻⁶ cm/s
SMILES: COc1ccc(C2=NN(C(=O)Cn3c(=O)oc4ccc(C)cc43)C(c3cccc(OC)c3OC)C2)cc1 (configuration not stated)
Activity (Mus musculus [4]): Active | Activity (Mus musculus [5]): Active | Activity [6]: 0.23 nmol/min/mg | Activity [7]: 0.35 µg/g | Activity [8]: 1.25 µg/g | Activity [9]: 0.21 nmol/min/mg | Activity [10]: 1.15 µg/g | Activity [11]: 0.3 µg/g | Activity [12]: Non-Toxic

SMILES: O=C(NCCN1CCOCC1)c1ccc(Cl)cc1 [MOCLOBEMIDE]
Activity (Mus musculus [13]): Active | Activity (Mus musculus [14]): Active | Activity [15]: 0.35 nmol/min/mg | Activity [16]: 0.83 µg/g | Activity [17]: 7.1 µg/g | Activity [18]: 0.32 µg/g | Activity [19]: 0.91 µg/g | Activity [20]: 0.23 µg/g | Activity (Mus musculus [21]): Active | Emax (Mus musculus [22]): 20 mg/kg
